Source: PubChem BioAssay
The list is a sample of the results.
Apaf1 activ: activators of human Apaf-1 apoptosome; activity change, negative = activation, % at 20 µM; Apaf-1 apoptosome caspase-3 activation, DEVD-Rh110 fluorescence; stronger effect = lower value; O14727; 330,000 tested, 0.31% active; AID 489031;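 active = activity change at or below -40% at 20 µM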
Target sequence (O14727 whole entry, looked up): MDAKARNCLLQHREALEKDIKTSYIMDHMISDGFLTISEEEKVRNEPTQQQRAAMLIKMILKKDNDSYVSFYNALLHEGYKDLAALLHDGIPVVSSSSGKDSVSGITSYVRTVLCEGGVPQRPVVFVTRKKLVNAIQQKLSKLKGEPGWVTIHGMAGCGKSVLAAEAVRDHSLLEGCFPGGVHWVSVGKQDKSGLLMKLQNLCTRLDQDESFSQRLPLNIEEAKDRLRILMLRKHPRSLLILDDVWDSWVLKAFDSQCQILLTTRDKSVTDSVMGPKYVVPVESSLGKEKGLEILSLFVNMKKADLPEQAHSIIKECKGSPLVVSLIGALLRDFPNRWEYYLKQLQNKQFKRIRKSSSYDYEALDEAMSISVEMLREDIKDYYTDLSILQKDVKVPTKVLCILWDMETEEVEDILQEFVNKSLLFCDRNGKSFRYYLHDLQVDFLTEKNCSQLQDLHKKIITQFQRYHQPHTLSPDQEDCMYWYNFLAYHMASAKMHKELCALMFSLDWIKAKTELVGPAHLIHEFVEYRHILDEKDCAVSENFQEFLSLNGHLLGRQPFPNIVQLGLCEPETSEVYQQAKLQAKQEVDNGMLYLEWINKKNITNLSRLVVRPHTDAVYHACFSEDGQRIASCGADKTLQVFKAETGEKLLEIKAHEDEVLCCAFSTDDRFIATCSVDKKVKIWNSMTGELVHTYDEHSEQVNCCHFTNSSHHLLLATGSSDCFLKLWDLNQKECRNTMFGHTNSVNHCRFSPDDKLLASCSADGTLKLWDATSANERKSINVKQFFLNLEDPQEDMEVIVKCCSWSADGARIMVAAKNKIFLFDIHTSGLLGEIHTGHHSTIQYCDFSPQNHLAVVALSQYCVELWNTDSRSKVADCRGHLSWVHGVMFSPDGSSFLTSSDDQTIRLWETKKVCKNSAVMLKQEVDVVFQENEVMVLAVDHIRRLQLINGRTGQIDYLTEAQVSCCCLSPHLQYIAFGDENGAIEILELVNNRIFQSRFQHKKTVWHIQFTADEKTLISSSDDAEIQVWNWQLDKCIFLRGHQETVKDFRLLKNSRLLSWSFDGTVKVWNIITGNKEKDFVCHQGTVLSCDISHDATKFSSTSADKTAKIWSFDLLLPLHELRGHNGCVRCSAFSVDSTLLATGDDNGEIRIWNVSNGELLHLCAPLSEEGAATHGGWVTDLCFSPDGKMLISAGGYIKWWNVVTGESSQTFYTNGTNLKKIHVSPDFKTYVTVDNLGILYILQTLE
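Material: biochemical Apaf-1 apoptosome reconstitution; Medium: 20 mM HEPES buffer, pH 7.5, containing CHAPS and BSA; Reagent: dATP, cytochrome c, and (Z-DEVD)2-Rh110 caspase-3 substrate; Times: 30 min preincubation, 50 min reaction, room temperature; Signal: Rh110 fluorescence, excitation 480 nm, emission 540 nm; Measure: Caspase-3 activity via Apaf-1.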
* hit, by the source's call.

Screening CN(Cc1ccccn1)C(=O)c1ccc2nc(Cc3cccc(Cl)c3)oc2c1 returned Apaf1 activ -115.6*.
COc1ccc(S(=O)(=O)N2CCCCCC2)cc1C(=O)N(C)Cc1c(F)cccc1Cl was read as Apaf1 activ 42.6.
O=C(c1ccc(-c2cccc(C(F)(F)F)c2)o1)N1CCCC(C(F)(F)F)C1 (stereo unspecified) was read as Apaf1 activ 42.8.
CS(=O)(=O)N(CC(=O)Nc1ccccc1C(=O)N1CCCC1)c1cccc([N+](=O)[O-])c1 was read as Apaf1 activ -71.3*.
Screening CCC(CO)Oc1cc(NCc2cccnc2)c2ncn(C(C)C)c2c1 (stereo unspecified) returned Apaf1 activ 62.5.
Screening CCCCCCSc1ccc(-c2nc3cc(C)ccn3c2NC2CCCCC2)cc1 returned Apaf1 activ 46.6.
For Cc1ccc(OCC(=O)N(Cc2nnc(-c3ccccc3Cl)o2)C2CC2)cc1C the results were Apaf1 activ 56.2.
For COc1ccc(C(=O)/C=C/C(=O)N(CC(=O)NC2CCCCC2)CC2CCCO2)c(O)c1 (stereo unspecified) the results were Apaf1 activ 49.3.
For O=C(O)CCNc1cc(N2CCN(C(=O)c3ccco3)CC2)c2noc3c2c1C(=O)c1ccccc1-3 the results were Apaf1 activ 81.3.
Screening COc1ccccc1N1CCN(C(=O)C(C)CS(=O)(=O)c2ccc3c(c2)NC(=O)CS3)CC1 (stereo unspecified) returned Apaf1 activ -427.8*.
Screening c1csc(Cc2nn3c(-c4n[nH]c5c4CCC5)nnc3s2)c1 returned Apaf1 activ 40.8.
For C#CCOCCOCCOCCNc1nc(N2CCN(C(=O)[C@H](Cc3cc4ccccc4[nH]3)n3cc([C@@H](N)CC(C)C)nn3)CC2)nc(N2CCN(C(=O)[C@H](Cc3cc4ccccc4[nH]3)n3cc([C@@H](N)CC(C)C)nn3)CC2)n1 the results were Apaf1 activ 70.7.
`O=C(NC(C(=O)N/N=C/c1cc([N+](=O)[O-])ccc1O)c1n[nH]c(=O)c2ccccc12)c1ccccc1` (stereo unspecified) gave Apaf1 activ -438.5*.
For NC1=NC[C@@H](CC2CCCCC2)N1CCc1cc(C(F)(F)F)cc(C(F)(F)F)c1 the results were Apaf1 activ 78.7.
Screening Clc1ccc(C2=Nn3c(nnc3-c3n[nH]c4c3CCC4)SC2)cc1Cl returned Apaf1 activ 42.9.
`O=C1C=C(Nc2cccc3cccnc23)c2ccccc2C1=O` gave Apaf1 activ 47.3.
For O=C(/C=C/c1ccc([N+](=O)[O-])cc1)/C=C/c1ccco1 the results were Apaf1 activ 42.6.
`C#CCOCCOCCOCCNc1nc(N2CCN(C(=O)CCCCCCCCCCNC(=O)[C@@H](CCC(=O)O)n3cc(CCCCCN)nn3)CC2)nc(N2CCN(C(=O)CCCCCCCCCCNC(=O)[C@H]([C@@H](C)CC)n3cc(CCCCCN)nn3)CC2)n1` gave Apaf1 activ 61.5.
CCCCOc1cc(C(=O)OCCN(CC)CC)ccc1N was read as Apaf1 activ 2.8.
For COc1ccc(NS(=O)(=O)c2ccc(C)c(NC(=O)CN3C(=O)NC4(CCCC4)C3=O)c2)cc1 the results were Apaf1 activ 82.2.
Screening CCOc1cc(/C=C(\C#N)C(=O)Nc2cccc(C(=O)O)c2)ccc1OCc1ccc(Br)cc1 returned Apaf1 activ -118.8*.
`NC1=NC[C@H](CC2CCCCC2)N1CCc1cc(C(F)(F)F)cc(C(F)(F)F)c1` gave Apaf1 activ 73.9.
Screening CCN(CC)C(=O)[C@H]1C[C@H](CC(=O)NCc2cccc(C(F)(F)F)c2)C(=O)N2CCc3c([nH]c4ccc(Cl)cc34)[C@]12C returned Apaf1 activ 46.4.
`COc1ccc(-n2c3nc4ccccc4nc3c3c(=N)oc(C)nc32)cc1` gave Apaf1 activ 96.5.
CC(=O)C1=C(O)C(=O)N(CCc2c[nH]c3ccccc23)C1c1ccco1 (stereo unspecified) was read as Apaf1 activ 42.9.
C#CCOCCOCCOCCNc1nc(N2CCN(C(=O)CCCCCCCCCCNC(=O)[C@H]([C@@H](C)CC)n3cc(CCCCCN)nn3)CC2)nc(N2CCN(C(=O)CCCCCCCCCCNC(=O)[C@H](CO)n3cc(CCCCCN)nn3)CC2)n1 was read as Apaf1 activ 71.3.
For COC(=O)C1=C(C)N(Cc2ccccc2)C(=NCCc2cccnc2)N[C@H]1c1ccc(Br)cc1 the results were Apaf1 activ 51.3.
For NC1=NC[C@@H](Cc2ccc(O)cc2)N1CCCCC1CCCCC1 the results were Apaf1 activ 50.9.
Cc1nn(-c2ccccc2)c(C)c1CN(C)C(=O)c1ccc(S(=O)(=O)NCc2ccco2)cc1 was read as Apaf1 activ 48.9.
For CC1=NN(c2ccc(C)cc2C)C(=O)C1C(c1cccc(O)c1)C1C(=O)N(c2ccc(C)cc2C)N=C1C (stereo unspecified) the results were Apaf1 activ 85.3.
Screening CCc1cc2c(SCC(=O)N3CC(=O)Nc4ccccc43)ncnc2s1 returned Apaf1 activ 55.1.
`Cc1noc(C)c1S(=O)(=O)N1CCN(C(c2ccccc2)c2ccc(Cl)cc2)CC1` (stereo unspecified) gave Apaf1 activ -108.2*.
Screening CCN1C(=NCCc2ccc(Br)cc2)N[C@@H](c2ccccc2)[C@H](C(=O)OC)[C@H]1C returned Apaf1 activ 45.2.
Screening Cc1ccc(NC(=S)Nc2cccc3cnccc23)c(C)c1 returned Apaf1 activ 96.4.
N#Cc1c(NCCO)nc(NCc2ccccc2)c2c1CCN(Cc1ccccc1)C2 was read as Apaf1 activ 60.0.
`CCCCC(=O)NC(c1ccc(C(C)C)cc1)c1ccc2cccnc2c1O` (stereo unspecified) gave Apaf1 activ -462.6*.
For CCCN(CC(=O)Nc1ccccc1C)C(=O)COc1ccc2c(c1)CCC2 the results were Apaf1 activ 60.0.
For CC(=O)Nc1ccc(S(=O)(=O)Nc2nc3ccccc3nc2Nc2ccc(C(=O)O)c(O)c2)cc1 the results were Apaf1 activ 58.3.
For CCn1cc(CN2CCC(n3nccc3NC(=O)c3cccc(F)c3)CC2)cn1 the results were Apaf1 activ -301.6*.
For CCN(CC)c1ccc(NC(=O)CCS(=O)(=O)c2ccc(Br)cc2)c(C)c1 the results were Apaf1 activ -136.4*.
`CN1C[C@H](C(=O)N[C@]2(C)O[C@@]3(O)[C@@H]4CCCN4C(=O)[C@H](Cc4ccccc4)N3C2=O)CC2c3cccc4[nH]cc(c34)C[C@H]21` (stereo partly specified) gave Apaf1 activ 9.8.
COCC(=O)O[C@]1(CCN(C)CCCc2nc3ccccc3[nH]2)CCc2cc(F)ccc2[C@@H]1C(C)C was read as Apaf1 activ 54.3.
CC1CCN(S(=O)(=O)c2ccc3c4c2CC(=O)N4CC(C)S3)CC1 (stereo unspecified) was read as Apaf1 activ 94.4.
For COCCN(C(=O)COC(=O)/C=C/c1ccc(C(F)(F)F)cc1)c1c(N)n(Cc2ccccc2)c(=O)[nH]c1=O the results were Apaf1 activ 44.2.
Cc1cccc(NC2=C(NC(=O)c3ccccc3)C(=O)c3ccccc3C2=O)c1 was read as Apaf1 activ 73.4.
CC1(C)Cc2c(sc(NC(=O)COc3cccc4ccccc34)c2C#N)C(C)(C)N1 was read as Apaf1 activ 46.5.
`COc1ccc(/C=C2/C(=O)N(c3c(F)c(F)c(F)c(F)c3F)N=C2C)cc1` gave Apaf1 activ 53.8.
OC(CNCC1CCCO1)Cn1c2ccc(Cl)cc2c2cc(Cl)ccc21 (stereo unspecified) was read as Apaf1 activ 43.3.
For Cc1ccc(NC2=C(NCCO)C(=O)c3ccccc3C2=O)cc1 the results were Apaf1 activ 78.1.
